From ChEMBL document CHEMBL1828575, “Design, synthesis and antiproliferative activities of biarylolefins based on polyhydroxylated and carbohydrate scaffolds” (Eur J Med Chem, 2011)

How the values were obtained:
Format in all cases: functional
UACC-257 = assay: Cytotoxicity against human UACC257 cells assessed as cellular growth at 10 uM after 48 hrs by SRB assay
Summary of the method: (§1)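 NCI-60 panel lines grown in RPMI 1640 with 5% FBS and 2 mM L-glutamine. Plated at 5000–40,000 cells/well and preincubated 24 h at 37 °C, 5% CO₂, with time-zero plates fixed in TCA. Compounds, dissolved in DMSO and diluted in medium, were applied for 48 h. Cells were TCA-fixed (10% final for adherent, 16% for suspension) and stained with 0.4% SRB in 1% acetic acid. Dye was solubilised in 10 mM Tris base and read at 515 nm; growth was expressed as a percentage of untreated control.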

SN12C = assay: Cytotoxicity against human SN12C cells assessed as cellular growth at 10 uM after 48 hrs by SRB assay; summary of the method: as §1
MDA-MB-435 = assay: Antitumor activity against human MDA-MB-435 cells after 48 hrs by SRB assay; details: MDA-MB-435, 48 h
Summary of the method: (§2)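 NCI60 panel in RPMI 1640 with 5% FBS and 2 mM L-glutamine. Cells were plated at 5000–40,000/well by doubling time, held 24 h, then time-zero plates were TCA-fixed. Five concentrations (10-fold or half-log dilutions of DMSO stocks) were applied for 48 h at 37 °C, 5% CO2. Cells were fixed with cold TCA (10% final adherent, 16% suspension) and stained with 0.4% SRB. Bound dye was dissolved in 10 mM Tris and read at 515 nm. GI50, TGI and LC50 were calculated per line.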

MCF7 = assay: Cytotoxicity against human MCF7 cells assessed as cellular growth at 10 uM after 48 hrs by SRB assay; summary of the method: as §1
UO-31 = assay: Antitumor activity against human UO31 cells after 48 hrs by SRB assay; details: UO-31, 48 h
Summary of the method: (§3)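 NCI60 panel cells grown in RPMI 1640 with 5% FBS and 2 mM L-glutamine, plated at 5000–40,000 cells/well and preincubated 24 h at 37 °C, 5% CO₂. Compound was added from DMSO at five concentrations, 10-fold or 1/2 log dilutions, then incubated 48 h.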

NCI-H23 = assay: Cytotoxicity against human NCI-H23 cells assessed as cellular growth at 10 uM after 48 hrs by SRB assay; summary of the method: as §1
BT-549 = assay: Antitumor activity against human BT549 cells after 48 hrs by SRB assay; details: BT-549, 48 h
Summary of the method: (§4)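 NCI60 screen: cells grown in RPMI 1640 with 5% FBS and 2 mM L-glutamine, plated at 5000–40,000 cells/well by doubling time, preincubated 24 h at 37 °C with 5% CO2. Compounds were diluted from DMSO stocks and given for 48 h, at five concentrations for dose response. A time-zero plate was TCA-fixed. Cells were TCA-fixed, stained with 0.4% SRB and read at 515 nm, with growth expressed relative to untreated controls.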

HCT-15 = assay: Antiproliferative activity against human HCT15 cells after 48 hrs by SRB assay; details: HCT-15, 48 h; summary of the method: as §4
Malme-3M [1] = assay: Cytotoxicity against human MALME-3M cells assessed as cellular growth at 10 uM after 48 hrs by SRB assay; summary of the method: as §1
MDA-MB-231 = assay: Cytotoxicity against human MDA-MB-231 cells assessed as cellular growth at 10 uM after 48 hrs by SRB assay; summary of the method: as §1
T47D [2] = assay: Antitumor activity against human T47D cells after 48 hrs by SRB assay; summary of the method: as §3
Malme-3M [3] = assay: Antitumor activity against human MALME-3M cells after 48 hrs by SRB assay; summary of the method: as §2
EKVX = assay: Cytotoxicity against human EKVX cells assessed as cellular growth at 10 uM after 48 hrs by SRB assay
Summary of the method: (§5)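 NCI60 single-dose screen of cells in RPMI 1640 with 5% FBS and 2 mM L-glutamine, preincubated 24 h at 37 °C, 5% CO₂. Cells were then exposed 48 h to compound added from DMSO stock. TCA-fixed, stained with 0.4% SRB in 1% acetic acid, dye solubilised in 10 mM Tris base and read at 515 nm. Growth is given as percent of untreated control.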

OVCAR-3 = assay: Antitumor activity against human OVCAR3 cells after 48 hrs by SRB assay; details: OVCAR-3, 48 h; summary of the method: as §2
LOX IMVI = assay: Cytotoxicity against human LOXIMVI cells assessed as cellular growth at 10 uM after 48 hrs by SRB assay; summary of the method: as §5
SR = assay: Cytotoxicity against human SR cells assessed as cellular growth at 10 uM after 48 hrs by SRB assay; summary of the method: as §1
SNB-75 = assay: Cytotoxicity against human SNB75 cells assessed as cellular growth at 10 uM after 48 hrs by SRB assay; summary of the method: as §1
T47D [4] = assay: Cytotoxicity against human T47D cells assessed as cellular growth at 10 uM after 48 hrs by SRB assay; summary of the method: as §1
IGROV-1 = assay: Cytotoxicity against human IGROV1 cells assessed as cellular growth at 10 uM after 48 hrs by SRB assay; summary of the method: as §5
HL-60(TB) = assay: Cytotoxicity against human HL-60(TB) cells assessed as cellular growth at 10 uM after 48 hrs by SRB assay
HOP-92 = assay: Antitumor activity against human HOP92 cells after 48 hrs by SRB assay; details: HOP-92, 48 h; summary of the method: as §2
KM12 = assay: Antitumor activity against human KM12 cells after 48 hrs by SRB assay; details: KM12, 48 h; summary of the method: as §2
SW-620 = assay: Antitumor activity against human SW620 cells after 48 hrs by SRB assay; details: SW-620, 48 h; summary of the method: as §3
[5] = read-out: LC50 (the source's name)
[6] = read-out: pLC50 (the source's name) (converted)

COc1ccc(/C(=C2\O[C@@H]([C@H]3COC(C)(C)O3)[C@H]3OC(C)(C)O[C@@H]23)c2cc(OC)c(OC)c(OC)c2)cc1O
Activity (UACC-257): 126.04%
Activity (SN12C): 84.5%
GI50 (MDA-MB-435): 3.61 µM
TGI (MDA-MB-435): 17.5 µM
CC50 (MDA-MB-435; [5]): > 100 µM
Activity (MCF7): 60.66%
GI50 (UO-31; read-out: GI50): 21.7 µM
CC50 (UO-31; [5]): > 100 µM
TGI (UO-31; read-out: TGI): 70.4 µM
GI50 (UO-31; read-out: pGI50 (converted)): 21.9 µM
CC50 (UO-31; [6]): > 100 µM
TGI (UO-31; read-out: pTGI (converted)): 70.8 µM
Activity (NCI-H23): 81.18%
CC50 (BT-549; [5]): > 100 µM
CC50 (BT-549; [6]): > 100 µM
CC50 (HCT-15; [5]): > 100 µM
CC50 (HCT-15; [6]): > 100 µM
Activity (Malme-3M [1]): 69.57%
Activity (MDA-MB-231): 54.45%
GI50 (T47D [2]; read-out: GI50): 63.6 µM
CC50 (T47D [2]; [5]): > 100 µM
TGI (T47D [2]; read-out: TGI): > 100 µM
GI50 (T47D [2]; read-out: pGI50 (converted)): 44.7 µM
CC50 (T47D [2]; [6]): > 100 µM
TGI (T47D [2]; read-out: pTGI (converted)): > 100 µM
GI50 (Malme-3M [3]): 2070 nM
LC50 (concentration killing 50% of cells present at time zero) (Malme-3M [3]): > 100 µM
TGI (Malme-3M [3]): 5.59 µM
Activity (EKVX): 100.52%
GI50 (OVCAR-3): 2390 nM
TGI (OVCAR-3): 5.67 µM
CC50 (OVCAR-3; [5]): 21.7 µM
Activity (LOX IMVI): 47.56%
Activity (SR): -13.6%
Activity (SNB-75): 24.26%
Activity (T47D [4]): 115.08%
Activity (IGROV-1): 92.61%
Activity (HL-60(TB)): -0.37%
GI50 (HOP-92): 4 µM
TGI (HOP-92): 38.3 µM
CC50 (HOP-92; [5]): > 100 µM
GI50 (KM12): 4.1 µM
LC50 (KM12): 72.9 µM
TGI (KM12): 17.8 µM
GI50 (SW-620; read-out: GI50): 7.28 µM
CC50 (SW-620; [5]): > 100 µM
TGI (SW-620; read-out: TGI): > 100 µM
GI50 (SW-620; read-out: pGI50 (converted)): 7.24 µM
CC50 (SW-620; [6]): > 100 µM
TGI (SW-620; read-out: pTGI): > 100 µM
